Results: ChEMBL document CHEMBL4715736, “Identification of anticancer agents based on the thieno[2,3-b]pyridine and 1H-pyrazole molecular scaffolds” (2016)

Columns and labels:
Assay type in all cases: functional
[1] = tested on: MOLT-4; assay: Growth inhibition of human MOLT-4 cells assessed as cell growth at 0.01 uM incubated for 48 hrs by sulforhodamine B assay relative to control; settings: read-out: Activity
[2] = tested on: HOP-92; assay: Growth inhibition of human HOP-92 cells assessed as cell growth at 0.01 uM incubated for 48 hrs by sulforhodamine B assay relative to control; settings: read-out: Activity
[3] = tested on: NCI-H226; assay: Growth inhibition of human NCI-H226 cells assessed as cell growth at 0.01 uM incubated for 48 hrs by sulforhodamine B assay relative to control; settings: read-out: Activity
[4] = tested on: NCI-H522; assay: Growth inhibition of human NCI-H522 cells assessed as cell growth at 0.01 uM incubated for 48 hrs by sulforhodamine B assay relative to control; settings: read-out: Activity
[5] = tested on: SNB-75; assay: Growth inhibition of human SNB-75 cells assessed as cell growth at 0.01 uM incubated for 48 hrs by sulforhodamine B assay relative to control; settings: read-out: Activity
[6] = tested on: Malme-3M; assay: Growth inhibition of human Malme-3M cells assessed as cell growth at 0.01 uM incubated for 48 hrs by sulforhodamine B assay relative to control; settings: read-out: Activity
[7] = tested on: SK-MEL-2; assay: Growth inhibition of human SK-MEL-2 cells assessed as cell growth at 0.01 uM incubated for 48 hrs by sulforhodamine B assay relative to control; settings: read-out: Activity
[8] = tested on: SK-MEL-5; assay: Growth inhibition of human SK-MEL-5 cells assessed as cell growth at 0.01 uM incubated for 48 hrs by sulforhodamine B assay relative to control; settings: read-out: Activity
[9] = tested on: UACC-257; assay: Growth inhibition of human UACC-257 cells assessed as cell growth at 0.01 uM incubated for 48 hrs by sulforhodamine B assay relative to control; settings: read-out: Activity
[10] = tested on: IGROV-1; assay: Growth inhibition of human IGROV-1 cells assessed as cell growth at 0.01 uM incubated for 48 hrs by sulforhodamine B assay relative to control; settings: read-out: Activity
[11] = tested on: BT-549; assay: Growth inhibition of human BT-549 cells assessed as cell growth at 0.01 uM incubated for 48 hrs by sulforhodamine B assay relative to control; settings: read-out: Activity
[12] = tested on: COLO 205; assay: Growth inhibition of human COLO 205 cells assessed as cell growth at 0.1 uM incubated for 48 hrs by sulforhodamine B assay relative to control; settings: read-out: Activity
Method in brief: (§1)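 NCI Developmental Therapeutics Program NCI60 panel. Compounds that were active in the 10 µM one-dose screen went on to dose–response testing. Growth at each concentration is expressed relative to untreated control (100%). GI50 (concentration giving 50% of maximal inhibition of proliferation) and TGI (concentration giving total growth inhibition) were derived from the curves.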

[13] = tested on: SNB-19; assay: Growth inhibition of human SNB-19 cells assessed as cell growth at 0.1 uM incubated for 48 hrs by sulforhodamine B assay relative to control; settings: read-out: Activity
[14] = tested on: OVCAR-5; assay: Growth inhibition of human OVCAR-5 cells assessed as cell growth at 0.1 uM incubated for 48 hrs by sulforhodamine B assay relative to control; settings: read-out: Activity
[15] = tested on: NCI/ADR-RES; assay: Growth inhibition of human NCI/ADR-RES cells assessed as cell growth at 0.1 uM incubated for 48 hrs by sulforhodamine B assay relative to control; settings: read-out: Activity
[16] = tested on: ACHN; assay: Growth inhibition of human ACHN cells assessed as cell growth at 0.1 uM incubated for 48 hrs by sulforhodamine B assay relative to control; settings: read-out: Activity
[17] = tested on: MDA-MB-468; assay: Growth inhibition of human MDA-MB-468 cells assessed as cell growth at 0.1 uM incubated for 48 hrs by sulforhodamine B assay relative to control; settings: read-out: Activity
[18] = tested on: HOP-92; assay: Growth inhibition of human HOP-92 cells assessed as cell growth at 1 uM incubated for 48 hrs by sulforhodamine B assay relative to control; settings: read-out: Activity
[19] = tested on: NCI-H322M; assay: Growth inhibition of human NCI-H322M cells assessed as cell growth at 1 uM incubated for 48 hrs by sulforhodamine B assay relative to control; settings: read-out: Activity
[20] = tested on: LOX IMVI; assay: Growth inhibition of human LOX IMVI cells assessed as cell growth at 1 uM incubated for 48 hrs by sulforhodamine B assay relative to control; settings: read-out: Activity
[21] = tested on: 786-0; assay: Growth inhibition of human 786-0 cells assessed as cell growth at 1 uM incubated for 48 hrs by sulforhodamine B assay relative to control; settings: read-out: Activity; method in brief: as §1
[22] = tested on: HOP-92; assay: Growth inhibition of human HOP-92 cells assessed as cell growth at 100 uM incubated for 48 hrs by sulforhodamine B assay relative to control; settings: read-out: Activity
[23] = tested on: COLO 205; assay: Growth inhibition of human COLO 205 cells assessed as cell growth at 100 uM incubated for 48 hrs by sulforhodamine B assay relative to control; settings: read-out: Activity; method in brief: as §1
[24] = tested on: SF-539; assay: Growth inhibition of human SF-539 cells assessed as cell growth at 100 uM incubated for 48 hrs by sulforhodamine B assay relative to control; settings: read-out: Activity
[25] = tested on: Malme-3M; assay: Growth inhibition of human Malme-3M cells assessed as cell growth at 100 uM incubated for 48 hrs by sulforhodamine B assay relative to control; settings: read-out: Activity
[26] = tested on: UACC-257; assay: Growth inhibition of human UACC-257 cells assessed as cell growth at 100 uM incubated for 48 hrs by sulforhodamine B assay relative to control; settings: read-out: Activity
[27] = tested on: OVCAR-3; assay: Growth inhibition of human OVCAR-3 cells assessed as cell growth at 100 uM incubated for 48 hrs by sulforhodamine B assay relative to control; settings: read-out: Activity
[28] = tested on: NCI/ADR-RES; assay: Growth inhibition of human NCI/ADR-RES cells assessed as cell growth at 100 uM incubated for 48 hrs by sulforhodamine B assay relative to control; settings: read-out: Activity
[29] = tested on: T47D; assay: Growth inhibition of human T47D cells assessed as cell growth at 100 uM incubated for 48 hrs by sulforhodamine B assay relative to control; settings: read-out: Activity
[30] = tested on: RPMI-8226; assay: Growth inhibition of human RPMI-8226 cells incubated for 48 hrs by sulforhodamine B assay
Method in brief: (§2)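 NCI DTP 60-line human tumour panel. Dose-response curves were run only for ligands active in the initial 10 µM screen. GI50 (concentration giving 50% of maximal inhibition of proliferation) and TGI (concentration giving total growth inhibition) were derived from these curves.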

[31] = tested on: SW-620; assay: Growth inhibition of human SW-620 cells incubated for 48 hrs by sulforhodamine B assay; method in brief: as §2
[32] = tested on: SNB-75; assay: Growth inhibition of human SNB-75 cells incubated for 48 hrs by sulforhodamine B assay; method in brief: as §2
[33] = tested on: LOX IMVI; assay: Growth inhibition of human LOX IMVI cells incubated for 48 hrs by sulforhodamine B assay
Method in brief: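 NCI60 panel at the NCI Developmental Therapeutics Program. Only compounds active in the 10 µM screen went to dose-response testing. GI50, the concentration giving 50% of maximal inhibition of proliferation, and TGI, the concentration giving total growth inhibition, were derived from the dose-response curves.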

[34] = tested on: OVCAR-3; assay: Growth inhibition of human OVCAR-3 cells incubated for 48 hrs by sulforhodamine B assay; settings: for CC50: read-out: LC50 (the source's name); method in brief: as §2
[35] = tested on: ACHN; assay: Growth inhibition of human ACHN cells incubated for 48 hrs by sulforhodamine B assay; settings: for CC50: read-out: LC50 (the source's name); method in brief: as §1

COc1cccc(NC(=O)c2sc3nc4c(cc3c2N)CN(Cc2ccccc2)CC4)c1 showed a growth at 0.01 µM [1] of 102%, a growth at 0.01 µM [2] of 90% and a growth at 0.01 µM [3] of 93%. For the same compound, the growth at 0.01 µM [4] was 95%, the growth at 0.01 µM [5] was 88% and the growth at 0.01 µM [6] was 97%. It also gave a growth at 0.01 µM [7] of 106%, a growth at 0.01 µM [8] of 99% and a growth at 0.01 µM [9] of 94%. It also gave a growth at 0.01 µM [10] of 101%, a growth at 0.01 µM [11] of 88% and a growth at 0.1 µM [12] of 98%. The growth at 0.1 µM [13] was 94%, the growth at 0.1 µM [14] was 95% and the growth at 0.1 µM [15] was 97%. For the same compound, the growth at 0.1 µM [16] was 101%, the growth at 0.1 µM [17] was 89% and the growth at 1 µM [18] was 64%. It also gave a growth at 1 µM [19] of 83%, a growth at 1 µM [20] of 86% and a growth at 1 µM [21] of 85%. It also gave a growth at 100 µM [22] of -38%, a growth at 100 µM [23] of -16% and a growth at 100 µM [24] of -75%. For the same compound, the growth at 100 µM [25] was -42%, the growth at 100 µM [26] was 21% and the growth at 100 µM [27] was -60%. The growth at 100 µM [28] was -26%, the growth at 100 µM [29] was -19% and the GI50 [30] was 38.9 µM. The LC50 [30] was greater than 100 µM, the TGI [30] was greater than 100 µM and the GI50 [31] was 1.85 µM. For the same compound, the LC50 (concentration killing 50% of cells) [31] was greater than 100 µM, the TGI [31] was 72.2 µM and the GI50 [32] was 1.73 µM. For the same compound, the LC50 [32] was 33.7 µM, the TGI [32] was 4.71 µM and the GI50 [33] was 4.09 µM. It also gave an LC50 [33] greater than 100 µM, a TGI [33] of 43.5 µM and a GI50 [34] of 7.53 µM. For the same compound, the TGI [34] was 26.9 µM, the CC50 [34] was 79.8 µM and the GI50 [35] was 3.46 µM. For the same compound, the TGI [35] was 64.5 µM and the CC50 [35] was greater than 100 µM.

Cc1cc(C)c(NC(=O)c2sc3nc4c(cc3c2N)CN(Cc2ccccc2)CC4)c(C)c1 gave a growth at 0.01 µM [1] of 99%, a growth at 0.01 µM [2] of 85% and a growth at 0.01 µM [3] of 92%. The growth at 0.01 µM [4] was 96%, the growth at 0.01 µM [5] was 82% and the growth at 0.01 µM [6] was 106%. It also gave a growth at 0.01 µM [7] of 108%, a growth at 0.01 µM [8] of 98% and a growth at 0.01 µM [9] of 94%. For the same compound, the growth at 0.01 µM [10] was 101%, the growth at 0.01 µM [11] was 87% and the growth at 0.1 µM [12] was 104%. The growth at 0.1 µM [13] was 96%, the growth at 0.1 µM [14] was 96% and the growth at 0.1 µM [15] was 100%. It also gave a growth at 0.1 µM [16] of 100%, a growth at 0.1 µM [17] of 78% and a growth at 1 µM [18] of 49%. The growth at 1 µM [19] was 102%, the growth at 1 µM [20] was 99% and the growth at 1 µM [21] was 82%. It also gave a growth at 100 µM [22] of -7%, a growth at 100 µM [23] of -60% and a growth at 100 µM [24] of -45%. The growth at 100 µM [25] was -17%, the growth at 100 µM [26] was 17% and the growth at 100 µM [27] was -47%. The growth at 100 µM [28] was -11%, the growth at 100 µM [29] was 1% and the GI50 [30] was 3.18 µM. For the same compound, the LC50 [30] was greater than 100 µM, the TGI [30] was 35.1 µM and the GI50 [31] was 2.6 µM. It also gave an LC50 (concentration killing 50% of cells) [31] greater than 100 µM, a TGI [31] of 17.1 µM and a GI50 [32] of 2.35 µM. The LC50 [32] was greater than 100 µM, the TGI [32] was 11 µM and the GI50 [33] was 5.01 µM. For the same compound, the LC50 [33] was 50.9 µM, the TGI [33] was 18.1 µM and the GI50 [34] was 2.32 µM. The TGI [34] was 12.6 µM, the CC50 [34] was greater than 100 µM and the GI50 [35] was 6.31 µM. For the same compound, the TGI [35] was greater than 100 µM and the CC50 [35] was greater than 100 µM.
